Assay results reported in ChEMBL document CHEMBL4265871, “Novel alkylated azoles as potent antifungals” (Eur J Med Chem, 2017).
In brackets after ≈: the same amount, converted by molar mass.

Legend:
in vitro = conditions: mouse, mouse erythrocytes
[1] = Selectivity index, ratio of EC50 for toxicity in human A549 cells to MIC50 for antifungal activity against Candida glabrata ATCC 2001; type: cell-based; conditions: read-out: Selectivity Index
How it was run: (§1)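 Selectivity index is the EC50 against the mammalian line (A549 or BEAS-2B) divided by the MIC against the given fungal strain.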

[2] = Hemolytic activity in mouse erythrocytes assessed as hemolysis level at 1.95 ug/ml incubated for 1 hr at 37 degC; type: ADME, cell-based, Erythrocyte; conditions: read-out: Activity
How it was run: (§2)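 Mouse erythrocytes incubated 1 h at 37 °C with test agents over 1.95 to 125 µg/mL. Percent lysis is read for each concentration.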

Pichia kudriavzevii = assay: Antifungal activity against Candida krusei ATCC 6258 incubated for 48 hrs by modified CLSI M27-A3 protocol based method; type: functional; conditions: ATCC 6258, 48 h, read-out: MIC100
How it was run: (§3)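 For C. albicans ATCC 10231, C. krusei ATCC 6258 and C. parapsilosis ATCC 22019, MIC-0 was read, meaning complete growth inhibition. For azole controls, MIC-2 (50% growth inhibition) was reported instead. Caspofungin and voriconazole were tested here; other controls came from earlier work.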

[3] = Selectivity index, ratio of […] for toxicity in human A549 cells to MIC50 for antifungal activity against Aspergillus flavus ATCC MYA-3631; type: cell-based; conditions: read-out: Selectivity Index
[4] = Selectivity index, ratio of EC50 for toxicity in human A549 cells to MIC50 for antifungal activity against ITC and FLC-resistant Candida albicans ATCC MYA-90819; type: cell-based; conditions: read-out: Selectivity Index
How it was run: as §1

Candida albicans [5] = assay: Antifungal activity against ITC and FLC-susceptible Candida albicans ATCC MYA-2310 incubated for 48 hrs by modified CLSI M27-A3 protocol based method; type: functional; conditions: ATCC MYA-2310, 48 h
[6] = Selectivity index, ratio of […] for toxicity in human A549 cells to MIC50 for antifungal activity against Aspergillus nidulans ATCC 38163; type: cell-based; conditions: read-out: Selectivity Index
[7] = Selectivity index, ratio of […] for toxicity in human BEAS2B cells to MIC50 for antifungal activity against Aspergillus nidulans ATCC 38163; type: cell-based; conditions: BEAS-2B cells, read-out: Selectivity Index
[8] = Selectivity index, ratio of EC50 for toxicity in human BEAS2B cells to MIC50 for antifungal activity against ITC and FLC-resistant Candida albicans ATCC MYA-90819; type: cell-based; conditions: BEAS-2B cells, read-out: Selectivity Index
How it was run: (§4)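 Ratio of the compound's EC50 against BEAS-2B cells to its MIC against the named C. albicans strain. […] For C. albicans strains other than ATCC 10231, trailing growth meant MIC-2 was taken, meaning 50% growth inhibition.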

Aspergillus flavus = assay: Antifungal activity against Aspergillus flavus ATCC MYA-3631 incubated for 48 hrs by CLSI M38-A2 protocol based method; type: functional; conditions: ATCC MYA-3631, 48 h, read-out: MIC100
[9] = Selectivity index, ratio of EC50 for toxicity in human A549 cells to MIC50 for antifungal activity against Candida albicans ATCC 64124; type: cell-based; conditions: read-out: Selectivity Index
How it was run: as §1

Candida albicans [10] = assay: Antifungal activity against ITC and FLC-resistant Candida albicans ATCC MYA-90819 incubated for 48 hrs by modified CLSI M27-A3 protocol based method; type: functional; conditions: ATCC MYA-90819, 48 h
[11] = Selectivity index, ratio of EC50 for toxicity in human BEAS2B cells to MIC50 for antifungal activity against ITC and FLC-susceptible Candida albicans ATCC MYA-2876; type: cell-based; conditions: BEAS-2B cells, read-out: Selectivity Index
How it was run: as §4

[12] = Selectivity index, ratio of EC50 for toxicity in human BEAS2B cells to MIC50 for antifungal activity against ITC and FLC-resistant Candida albicans ATCC 1237; type: cell-based; conditions: BEAS-2B cells, read-out: Selectivity Index
How it was run: as §1

[13] = Hemolytic activity in mouse erythrocytes assessed as hemolysis level at 7.8 ug/ml incubated for 1 hr at 37 degC; type: ADME, cell-based, Erythrocyte; conditions: read-out: Activity
How it was run: as §2

[14] = Selectivity index, ratio of EC50 for toxicity in human A549 cells to MIC50 for antifungal activity against ITC and FLC-resistant Candida albicans ATCC MYA-1003; type: cell-based; conditions: read-out: Selectivity Index
How it was run: as §1

[15] = Selectivity index, ratio of EC50 for toxicity in human BEAS2B cells to MIC50 for antifungal activity against ITC and FLC-susceptible Candida albicans ATCC MYA-2310; type: cell-based; conditions: BEAS-2B cells, read-out: Selectivity Index
How it was run: as §4

Nakaseomyces glabratus = assay: Antifungal activity against Candida glabrata ATCC 2001 incubated for 48 hrs by modified CLSI M27-A3 protocol based method; type: functional; conditions: ATCC 2001, 48 h
[16] = Toxicity in human A549 cells assessed as reduction in cell viability incubated for 24 hrs by resazurin dye based assay
How it was run: (§5)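 Toxicity tested in the nucleated lines A549 and BEAS-2B to give EC50 values. Selectivity index is EC50 against the mammalian line divided by the MIC against a given fungal strain.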

[17] = Selectivity index, ratio of […] for toxicity in human A549 cells to MIC50 for antifungal activity against Aspergillus terreus ATCC MYA-3633; type: cell-based; conditions: read-out: Selectivity Index
[18] = Selectivity index, ratio of EC50 for toxicity in human A549 cells to MIC50 for antifungal activity against Candida krusei ATCC 6258
[19] = Hemolytic activity in mouse erythrocytes assessed as hemolysis level at 125 ug/ml incubated for 1 hr at 37 degC; type: ADME, cell-based, Erythrocyte; conditions: read-out: Activity
How it was run: as §2

[20] = Selectivity index, ratio of […] for toxicity in human BEAS2B cells to MIC50 for antifungal activity against Aspergillus terreus ATCC MYA-3633; type: cell-based; conditions: BEAS-2B cells, read-out: Selectivity Index
[21] = Selectivity index, ratio of EC50 for toxicity in human A549 cells to MIC50 for antifungal activity against ITC and FLC-susceptible Candida albicans ATCC MYA-2876; type: cell-based; conditions: read-out: Selectivity Index
How it was run: as §1

[22] = Selectivity index, ratio of EC50 for toxicity in human BEAS2B cells to MIC50 for antifungal activity against Candida krusei ATCC 6258; conditions: BEAS-2B cells
[23] = Toxicity in human BEAS2B cells assessed as reduction in cell viability incubated for 24 hrs by resazurin dye based assay; conditions: BEAS-2B cells
How it was run: as §5

Candida albicans [24] = assay: Antifungal activity against ITC and FLC-resistant Candida albicans ATCC MYA-1003 incubated for 48 hrs by modified CLSI M27-A3 protocol based method; type: functional; conditions: ATCC MYA-1003, 48 h
How it was run: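 Because these Candida strains show trailing growth, MIC-2 was read, meaning 50% growth inhibition. Caspofungin and voriconazole were tested here; other controls came from earlier work.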

Aspergillus nidulans = assay: Antifungal activity against Aspergillus nidulans ATCC 38163 incubated for 48 hrs by CLSI M38-A2 protocol based method; type: functional; conditions: ATCC 38163, 48 h, read-out: MIC100
[25] = Selectivity index, ratio of EC50 for toxicity in human BEAS2B cells to MIC50 for antifungal activity against Candida albicans ATCC 64124; type: cell-based; conditions: BEAS-2B cells, read-out: Selectivity Index
How it was run: as §1

Candida parapsilosis = assay: Antifungal activity against Candida parapsilosis ATCC 22019 incubated for 48 hrs by modified CLSI M27-A3 protocol based method; type: functional; conditions: Lodderomyces parapsilosis, ATCC 22019, 48 h; read-out: MIC100
How it was run: as §3

[26] = Hemolytic activity in mouse erythrocytes assessed as hemolysis level at 15.6 ug/ml incubated for 1 hr at 37 degC; type: ADME, cell-based, Erythrocyte; conditions: read-out: Activity
How it was run: as §2

SMILES	hemolysis at 1 h, 62.5 ug/ml (in vitro) [%]	selectivity ratio [1]	hemolysis at 1 h, 1.95 ug/ml [2] [%]	MIC (Pichia kudriavzevii) [µM]	selectivity ratio [3]	selectivity ratio [4]	MIC50 (Candida albicans [5]) [µM]	selectivity ratio [6]	selectivity ratio [7]	selectivity ratio [8]	MIC (Aspergillus flavus) [µM]	selectivity ratio [9]	MIC50 (Candida albicans [10]) [µM]	selectivity ratio [11]	selectivity ratio [12]	hemolysis at 1 h, 7.8 ug/ml [13] [%]	selectivity ratio [14]	selectivity ratio [15]	MIC50 (Nakaseomyces glabratus) [µM]	EC50 at 24 h [16] [µg/mL]	other results
CCCCCCCCC(O)(Cn1cncn1)c1ccc(F)cc1F (stereo unspecified)	69	6	0	0.71 (≈ 0.24 µg/mL)	0.4	6	5.8 (≈ 1.96 µg/mL)	25	27	7	92.8 (≈ 31.3 µg/mL)	3	5.8 (≈ 1.96 µg/mL)	7	7	46.8	6	7	5.8 (≈ 1.96 µg/mL)	12 (≈ 35.6 µM)	selectivity ratio [17]: 2; selectivity ratio [18]: 50; hemolysis at 1 h, 125 ug/ml [19]: 97.1%; selectivity ratio [20]: 2; selectivity ratio [21]: 6; selectivity ratio [22]: 54; EC50 at 24 h [23]: 13 µg/mL (≈ 38.5 µM); MIC50 (Candida albicans [24]): 5.8 µM (≈ 1.96 µg/mL); MIC (Aspergillus nidulans): 1.4 µM (≈ 0.472 µg/mL); selectivity ratio [25]: 3; MIC (Candida parapsilosis): ≤ 0.18 µM; hemolysis at 1 h, 15.6 ug/ml [26]: 66.7%
CCCCCCC(O)(Cn1cncn1)c1ccc(F)cc1 (stereo unspecified)	7	4	0	3.3 (≈ 0.962 µg/mL)	1	32	26.8 (≈ 7.81 µg/mL)	16	16	32	> 107	1	3.3 (≈ 0.962 µg/mL)	4	1	5.2	4	4	26.8 (≈ 7.81 µg/mL)	> 31.3	selectivity ratio [17]: 2; selectivity ratio [18]: 32; hemolysis at 1 h, 125 ug/ml [19]: 24.1%; selectivity ratio [20]: 2; selectivity ratio [21]: 4; selectivity ratio [22]: 32; EC50 at 24 h [23]: > 31.3 µg/mL; MIC50 (Candida albicans [24]): 26.8 µM (≈ 7.81 µg/mL); MIC (Aspergillus nidulans): 6.7 µM (≈ 1.95 µg/mL); selectivity ratio [25]: 1; MIC (Candida parapsilosis): 1.6 µM (≈ 0.466 µg/mL); hemolysis at 1 h, 15.6 ug/ml [26]: 0%
CCCCCCC(O)(Cn1cncn1)c1ccc(Cl)cc1 (stereo unspecified)	83.9	1	0	6.3 (≈ 1.94 µg/mL)	1	10	102 (≈ 31.3 µg/mL)	10	8	8	> 102	1	12.7 (≈ 3.91 µg/mL)	4	8	0	19	1	> 102	38 (≈ 123 µM)	selectivity ratio [17]: 2; selectivity ratio [18]: 19; hemolysis at 1 h, 125 ug/ml [19]: 102%; selectivity ratio [20]: 2; selectivity ratio [21]: 5; selectivity ratio [22]: 16; EC50 at 24 h [23]: > 31.3 µg/mL; MIC50 (Candida albicans [24]): 6.3 µM (≈ 1.94 µg/mL); MIC (Aspergillus nidulans): 12.7 µM (≈ 3.91 µg/mL); selectivity ratio [25]: 1; MIC (Candida parapsilosis): > 102 µM; hemolysis at 1 h, 15.6 ug/ml [26]: 0%
